64 compounds from PubChem BioAssay AID651654 (Broad Institute, 2012) can be followed below.

The campaign covered roughly 360,000 compounds. About 740 (0.21%) were called active. The sample as a whole holds a higher share of actives than the screen did. A number with no mark means an inactive call.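 Rule for the calls: active = mean lysis activity across replicates of at least 80%, whatever share of replicates individually reach that level; inactive = mean lysis activity below 80%.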

This assay in a line: Cryptococcus neoformans cell lysis inducers, primary screen, AK release luminescence, single concentration (AID 651654). Conditions: C. neoformans lysis, adenylate kinase release luminescence, 4 h; at 15 µM; hits give high values; normalised: neutral wells 0, clomiphene wells 100. The essentials:
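Material – Cryptococcus neoformans yeast cells · Quantity – 5 × 10^6 yeast cells/mL · Buffer or medium – YPD medium · Compound – single dose · Timing – 4 h static compound exposure, 37 °C, read 1 h post-reagent · Signal – adenylate kinase release luminescence · Read-out basis – lysis from increased AK signal · Benchmarks – Clomiphene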
Consider `CO[C@H]1CN(C)C(=O)c2cc(NC(=O)Nc3cccc(F)c3)ccc2OC[C@@H](C)N(C)C[C@@H]1C`, for which the lysis activity is 7.44%.

As for `CO[C@@H]1CN(C)C(=O)c2cc(NC(=O)c3ccno3)ccc2OC[C@@H](C)N(S(C)(=O)=O)C[C@@H]1C`, the lysis activity was 0.04%.

On to `C[C@@H]1CN([C@@H](C)CO)C(=O)Cc2cc(NC(=O)Nc3ccc4c(c3)OCO4)ccc2O[C@@H]1CN(C)CC1CCCCC1`, for which the lysis activity is 5.47%.

On to `Cc1ccc(S(=O)(=O)N(C)C[C@H]2OCc3ccccc3-c3ccccc3C(=O)N([C@@H](C)CO)C[C@@H]2C)cc1`, for which the lysis activity is -0.134%.

Consider `C[C@@H](NC(=O)C[C@@H]1C=C[C@@H](NC(=O)CN2CCOCC2)[C@H](CO)O1)c1ccccc1`, for which the lysis activity was 13.5%.

`COCC(=O)Nc1ccc2c(c1)OC[C@H](C)N(C(=O)Cc1ccccn1)C[C@H](C)[C@@H](OC)CN(C)C2=O`: the lysis activity is 6.59%.

On to `CN1c2ccc(-c3ccccc3)cc2[C@H]2[C@H](CCN2C(=O)c2ccc3c(c2)OCO3)[C@H]1CO`, for which the lysis activity was -10.3%.

Turning to `Cc1ccc(S(=O)(=O)N(C)C[C@@H]2Oc3ccc(NS(=O)(=O)c4c(C)noc4C)cc3CC(=O)N([C@H](C)CO)C[C@H]2C)cc1`, the lysis activity was 1.73%.

In the case of `CO[C@@H]1CN(C)C(=O)c2cc(NC(=O)C3CC3)ccc2OC[C@@H](C)N(C(=O)c2ccccc2F)C[C@@H]1C`, the lysis activity is 44%.

As for `C[C@H]1CN([C@@H](C)CO)C(=O)c2ccccc2-c2ccccc2CO[C@H]1CN(C)S(=O)(=O)c1cccc(C#N)c1`, the lysis activity is 82.9% (active).

For `C[C@H]1CN([C@@H](C)CO)C(=O)c2cc(NC(=O)Cn3cnnn3)ccc2O[C@H]1CN(C)Cc1ccc(C(=O)O)cc1`, the lysis activity is -7.7%.

With `C[C@@H]1CN([C@H](C)CO)S(=O)(=O)c2ccc(-c3cncnc3)cc2O[C@@H]1CN(C)Cc1ccccn1`, the lysis activity is -14.8%.

Consider `OC[C@@H]1[C@@H](c2ccc(C#CC3(O)CCCC3)cc2)[C@@H]2CN(Cc3cncnc3)CCCCN12`, for which the lysis activity was -3.24%.

As to `C[C@@H]1CN([C@@H](C)CO)C(=O)Cc2cc(NS(=O)(=O)c3cccs3)ccc2O[C@@H]1CN(C)S(=O)(=O)c1ccc(F)cc1`, the lysis activity is -1.3%.

On to `COc1ccc(S(=O)(=O)Nc2ccc3c(c2)C(=O)N([C@@H](C)CO)C[C@H](C)[C@@H](CN(C)C(=O)Nc2ccc4c(c2)OCO4)OCCCC[C@@H](C)O3)cc1`, for which the lysis activity is 49.4%.

With `COc1cccc(S(=O)(=O)Nc2ccc3c(c2)[C@H]2C[C@H](CC(=O)N4CCCCC4)O[C@@H](CO)[C@H]2O3)c1`, the lysis activity is -2.67%.

For the compound `O=C(C[C@@H]1C[C@H]2c3cc(NC(=O)C4CCOCC4)ccc3O[C@H]2[C@@H](CO)O1)NCCN1CCCCC1`, the lysis activity was 60.8%.

On to `CO[C@@H]1CN(C)C(=O)c2ccc(NS(=O)(=O)c3ccc(Cl)cc3)cc2OC[C@H](C)N(C(=O)NC(C)C)C[C@H]1C`, for which the lysis activity is -5.3%.

With `Cc1noc(C)c1NC(=O)Nc1ccc2c(c1)C(=O)N([C@@H](C)CO)C[C@@H](C)[C@H](CN(C)C)O2`, the lysis activity was -2.64%.

Consider `CCNC(=O)C[C@@H]1CC[C@H]2[C@@H](COc3ccc(NC(=O)c4ccccc4Cl)cc3C(=O)N2C)O1`, for which the lysis activity was 13.7%.

As for `CC(=O)N1[C@H](CO)[C@@H](c2ccc(-c3ccccc3)cc2)[C@H]1CNC(=O)C1CC1`, the lysis activity is 73.3%.

Take `COC(=O)C[C@H]1C[C@H]2c3cc(NC(=O)Nc4ccccc4F)ccc3O[C@H]2[C@H](CO)O1`: the lysis activity was 11.5%.

In the case of `C[C@@H]1CN([C@H](C)CO)S(=O)(=O)c2ccc(C3=CCCC3)cc2O[C@H]1CN(C)C(=O)c1ccccc1`, the lysis activity is 2.54%.

Consider `COc1cccc(NC(=O)C[C@H]2CC[C@@H]3[C@@H](COc4ccc(NC(=O)C5CCOCC5)cc4C(=O)N3C)O2)c1`, for which the lysis activity is 1.2%.

With `C/C=C/c1ccc2c(c1)O[C@@H](CN(C)S(=O)(=O)c1ccc(F)cc1)[C@@H](C)CN([C@H](C)CO)S2(=O)=O`, the lysis activity was 3%.

Consider `C[C@H]1CN([C@@H](C)CO)C(=O)c2cccc(NC(=O)C3CCOCC3)c2O[C@@H]1CN(C)C`, for which the lysis activity was -5.09%.

As to `CNC(=O)C[C@H]1CC[C@H]2[C@H](COc3ccc(NC(=O)c4cc(C)on4)cc3C(=O)N2C)O1`, the lysis activity was 83.7% (active).

Take `CCNC(=O)C[C@@H]1CC[C@H]2[C@@H](COc3ccc(NC(=O)Cc4cccs4)cc3C(=O)N2C)O1`: the lysis activity is -1.39%.

With `Cc1ccccc1CN(C)C[C@H]1OCc2cn(nn2)CCCC(=O)N([C@@H](C)CO)C[C@H]1C`, the lysis activity was 96.6% (active).

Turning to `O=C(C1CCC1)N1CCCCN2[C@H](CO)[C@H](c3ccc(-c4cccc(F)c4)cc3)[C@H]2C1`, the lysis activity is 4.53%.

In the case of `Cc1cc(C(=O)Nc2ccc3c(c2)C(=O)N(C)[C@@H]2CC[C@@H](CC(=O)NC4CCCC4)O[C@@H]2CO3)no1`, the lysis activity is 1.38%.

As to `CCCN(C)C[C@H]1OCCCC[C@H](C)Oc2ccc(NS(=O)(=O)c3ccc(C)cc3)cc2C(=O)N([C@@H](C)CO)C[C@H]1C`, the lysis activity was -0.143%.

Turning to `CCCNC(=O)N1[C@@H]2Cn3c(ccc(-c4ccc(OC)cc4)c3=O)[C@H]1[C@@H](C(=O)NC1CCC1)[C@@H]2CO`, the lysis activity was 0.95%.

Turning to `C[C@H](CO)N1C[C@H](C)[C@@H](CN(C)S(=O)(=O)c2ccc(Cl)cc2)Oc2ccc(NS(C)(=O)=O)cc2CC1=O`, the lysis activity is -5.34%.

Take `CCCC#Cc1cnc2c(c1)C(=O)N([C@H](C)CO)C[C@H](C)[C@H](CN(C)C(=O)c1cnccn1)O2`: the lysis activity is -1.04%.

With `COC(=O)C[C@@H]1C[C@H]2c3cc(NC(=O)Nc4ccc(F)cc4)ccc3O[C@H]2[C@@H](CO)O1`, the lysis activity is -7.03%.

For `COc1ccc(CN2[C@@H](CO)[C@@H]3c4ccccc4N(C(=O)Nc4ccccc4)C[C@@H]32)cc1`, the lysis activity is 0.269%.

For `CO[C@@H](CN(C)C(=O)c1cnccn1)[C@@H](C)CN([C@@H](C)CO)S(=O)(=O)c1ccc(F)cc1`, the lysis activity was 59.1%.

`C[C@@H]1CN([C@@H](C)CO)C(=O)c2cc(NC(=O)Nc3ccc(F)cc3)ccc2O[C@H]1CN(C)CC1CCCCC1`: the lysis activity was -0.073%.

On to `CO[C@H]1CN(C)C(=O)c2cc(NC(=O)Nc3cccc(F)c3)ccc2OC[C@@H](C)N(C)C[C@H]1C`, for which the lysis activity was 18.3%.

Take `C[C@H](CO)N1C[C@H](C)[C@@H](CN(C)C(=O)c2ccncc2)Oc2ncc(-c3ccncc3)cc2C1=O`: the lysis activity is -2.74%.

Consider `C[C@H](CO)N1C[C@H](C)[C@H](CN(C)C(=O)Nc2ccc(C(F)(F)F)cc2)Oc2ccc(NC(=O)C3CC3)cc2C1=O`, for which the lysis activity is 8.67%.

As for `C[C@@H](NC(=O)C[C@@H]1CC[C@H](NC(=O)Cc2ccccn2)[C@H](CO)O1)c1ccccc1`, the lysis activity was -0.901%.

Consider `CC(C)C#Cc1ccc2c(c1)O[C@H](CN(C)Cc1ccccc1)[C@H](C)CN([C@@H](C)CO)S2(=O)=O`, for which the lysis activity is 14.5%.

For the compound `COc1ccc(S(=O)(=O)N(C)C[C@@H]2Oc3ccc(NC(=O)CCC(F)(F)F)cc3C(=O)N([C@@H](C)CO)C[C@H]2C)cc1`, the lysis activity was 2.26%.

For the compound `CCC(=O)N(C)C[C@@H]1Oc2cc(C#C[C@H](C)O)ccc2S(=O)(=O)N([C@H](C)CO)C[C@@H]1C`, the lysis activity was -0.573%.

In the case of `CCC(=O)Nc1ccc2c(c1)C(=O)N(C)[C@H]1CC[C@H](CC(=O)NC3Cc4ccccc4C3)O[C@H]1CO2`, the lysis activity is -0.192%.

Consider `C[C@H](CO)N1C[C@H](C)[C@H](CN(C)C(=O)c2ccccc2)OCCCC[C@H](C)Oc2ccc(N(C)C)cc2C1=O`, for which the lysis activity was 1.62%.

As for `C[C@@H]1CCCCO[C@H](CN(C)C)[C@H](C)CN([C@@H](C)CO)C(=O)c2cc(NS(=O)(=O)c3cn(C)cn3)ccc2O1`, the lysis activity is -0.536%.

Regarding `O=C(CN1CCOCC1)NC[C@@H]1N[C@@H](CO)[C@@H]1c1ccc(-c2ccccc2)cc1`, the lysis activity was 4.94%.

With `C[C@@H]1CN([C@@H](C)CO)C(=O)c2cc(NC(=O)C3CCCCC3)ccc2O[C@@H]1CN(C)Cc1ccc(C(=O)O)cc1`, the lysis activity was -4.67%.

Take `CN1c2ccc(C3=CCCCC3)cc2[C@H]2[C@H](CCN2S(=O)(=O)c2ccccc2)[C@@H]1CO`: the lysis activity is 0.27%.

Turning to `C[C@@H]1CCCCO[C@H](CN(C)C(=O)NC2CCCCC2)[C@@H](C)CN([C@H](C)CO)C(=O)c2cc(NS(C)(=O)=O)ccc2O1`, the lysis activity was 3.91%.

As to `Cn1cnc(CCNC(=O)C[C@@H]2CC[C@@H]3[C@H](COC[C@@H](O)CN3C(=O)Nc3ccccc3)O2)c1`, the lysis activity was 1.75%.

In the case of `CCC(=O)N1[C@@H]2CN(C(=O)Nc3ccc(Cl)cc3)c3ccccc3[C@@H]2[C@@H]1CO`, the lysis activity is -1.93%.

For `C[C@H]1CN([C@@H](C)CO)C(=O)Cc2cc(NC(=O)Nc3cccc4ccccc34)ccc2O[C@@H]1CN(C)C`, the lysis activity is 5.63%.

Consider `O=C(NCc1cccc(F)c1)[C@H]1[C@H](CO)[C@H]2Cn3c(cccc3=O)[C@@H]1N2`, for which the lysis activity was 0.27%.

With `Cc1ccc(S(=O)(=O)N[C@@H]2CC[C@H](CCNC(=O)C3CCOCC3)O[C@@H]2CO)cc1`, the lysis activity is -6.3%.

Consider `CO[C@@H](CN(C)C(=O)Nc1ccc(F)cc1)[C@H](C)CN(Cc1ccccc1Cl)[C@@H](C)CO`, for which the lysis activity was 13.4%.

As to `CNC[C@H]1Oc2cc(C#Cc3ccccn3)ccc2S(=O)(=O)N([C@H](C)CO)C[C@@H]1C`, the lysis activity was -3.09%.

Take `Cc1ccc(S(=O)(=O)Nc2ccc3c(c2)C(=O)N([C@@H](C)CO)C[C@@H](C)[C@@H](CN(C)Cc2ccc(C(F)(F)F)cc2)OCCCC[C@@H](C)O3)cc1`: the lysis activity is 54.9%.

With `CCCNC(=O)Nc1ccc2c(c1)OC[C@H](C)N(Cc1ccccc1)C[C@H](C)[C@H](OC)CN(C)C2=O`, the lysis activity is -0.367%.

As to `C[C@H](CO)N1C[C@H](C)[C@H](CN(C)S(C)(=O)=O)Oc2ccc(NC(=O)Nc3ccc(F)cc3)cc2C1=O`, the lysis activity was 0.358%.

For the compound `C[C@H]1CN([C@@H](C)CO)C(=O)c2cccc(NS(=O)(=O)c3cn(C)cn3)c2O[C@@H]1CN(C)CC1CCCCC1`, the lysis activity was 82.6% (active).
